In article PMC4029506 (Bioorganic & medicinal chemistry, 2014):

Experiments:
FAAH = conditions: cited from earlier work
P450 3A4 = conditions: cited from earlier work
cannabinoid CB2 receptor = conditions: cited from earlier work
cannabinoid CB1 receptor = conditions: cited from earlier work
[1] = test system: human ether-a-go-go related gene (hERG); conditions: cited from earlier work
vanilloid receptors = conditions: cited from earlier work
P450 2D6 = conditions: cited from earlier work
P450 2C9 = conditions: cited from earlier work
[2] = previously observed; cited from earlier work
Hemiketal / hydrate = format: physicochemical; conditions: for hydrate (gem diol) formation at 24 h: 7% D2O–DMSO-d6, 24 h; for hydrate (gem diol) formation initially: 7% D2O–DMSO-d6, initially; for hemiketal formation: in CD3OD
[3] = molecular target: T1, purified recombinant rat FAAH (rFAAH) (Rattus norvegicus, UniProt P97612); test: FAAH enzyme inhibition assay; format: biochemical; conditions: for fold loss in activity / fold less potent than 3 against FAAH: relative to 3
T1 sequence (P97612 30-579 limits assumed): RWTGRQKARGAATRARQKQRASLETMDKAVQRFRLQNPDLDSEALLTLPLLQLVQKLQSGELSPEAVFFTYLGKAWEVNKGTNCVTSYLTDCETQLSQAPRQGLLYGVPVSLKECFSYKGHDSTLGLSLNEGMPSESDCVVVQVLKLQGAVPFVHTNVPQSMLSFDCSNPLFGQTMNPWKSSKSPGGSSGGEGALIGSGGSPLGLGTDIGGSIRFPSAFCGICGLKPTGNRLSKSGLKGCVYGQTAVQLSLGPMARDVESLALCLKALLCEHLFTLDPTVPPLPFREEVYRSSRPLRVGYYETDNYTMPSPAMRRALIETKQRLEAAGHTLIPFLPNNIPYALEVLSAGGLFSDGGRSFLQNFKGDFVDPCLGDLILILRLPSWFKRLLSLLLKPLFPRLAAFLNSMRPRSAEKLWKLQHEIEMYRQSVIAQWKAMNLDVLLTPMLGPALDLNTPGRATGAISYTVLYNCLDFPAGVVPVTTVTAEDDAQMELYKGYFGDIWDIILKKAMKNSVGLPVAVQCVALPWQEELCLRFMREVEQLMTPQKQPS

[4] = Epimerization in assay buffer without enzyme, monitored by chiral HPLC; format: physicochemical; conditions: assay buffer pH 9.1, without enzyme, 30 min
Procedure, shortened: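 Test compound dissolved in DMSO and added to assay buffer (pH 9.1) with no enzyme. Enantiopurity was followed by chiral HPLC over a 30 min exposure. Loss of enantiomeric excess is reported as percent change.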

[5] = test system: serine hydrolases in the mouse brain proteome including KIAA1363, MAGL, and ABHD6; test: Activity-based protein profile; format: biochemical; conditions: both enantiomers; mouse brain proteome 1 mg/mL, FP-rhodamine 100 nM, 10 nM to 100 μM
[6] = Racemization after dissolution in a variety of solvents; format: physicochemical; conditions: 5% Et3N in EtOAc

In the case of `O=C(CCCCCCc1ccccc1)c1ncc(-c2ccccn2)o1` [compound 2], the “antinociception in FAAH knockout mice” value (FAAH; FAAH knockout mice) is listed as “No antinociception”, the in vivo activity (FAAH) is listed as “antinociceptive and anti-inflammatory activity” and the “levels of anandamide in vivo” value (FAAH) is listed as “increases”. The “inhibition of P450 3A4” value (P450 3A4) was “does not inhibit”, the “binding to CB2” value (cannabinoid CB2 receptor) was “does not bind” and the “binding to CB1” value (cannabinoid CB1 receptor) was “does not bind”. For the same compound, the “inhibition of hERG” value [1] was “does not inhibit”, the “binding to vanilloid receptors” value (vanilloid receptors) was “does not bind” and the “inhibition of P450 2D6” value (P450 2D6) was “does not inhibit”. The “inhibition of P450 2C9” value (P450 2C9) was “does not inhibit” and the “hydrated (gem diol) state in solution” value [2] was “do not adopt a hydrated (gem diol) state”.

With `O=C(c1ncc(-c2ccccn2)o1)[C@H]1CCc2cc(Oc3ccccc3)ccc2C1` [compound 3, reference compound] the “hydrate (gem diol) or hemiketal formation” value (Hemiketal / hydrate; CD3OD and 7% D2O–DMSO-d6) was “no detectable”.

For `O=C(c1ncc(-c2ccccn2)o1)C1CCc2cc(Oc3ccccc3)ccc2O1` (stereo not drawn) [compound 14], the “fold loss in activity / fold less potent than 3 against FAAH” value [3] was 8 fold, the “fold reduction in activity upon introduction of the C5-pyridine substituent (14 vs 16)” value ([3]; relative to 16) was 2 fold and the “total change in ee (loss of enantiopurity)” value [4] was −4.4%. The “selectivity for FAAH over all other serine hydrolases” value [5] was over 200 fold, the “hydrate (gem diol) formation at 24 h” value (Hemiketal / hydrate) was 25% and the “hydrate (gem diol) formation initially” value (Hemiketal / hydrate) was “no gem diol detected”. For the same compound, the hemiketal formation (Hemiketal / hydrate) was 34%, the “racemization within the first hour” value [6] was “significant racemization” and the “time to complete epimerization” value ([6]; continued exposure) was at most 48 h.

In the case of `COC(=O)c1cccc(-c2cnc(C(=O)C3CCc4cc(Oc5ccccc5)ccc4O3)o2)n1` (stereo not drawn) [compound 15], the “hydrate (gem diol) formation at 24 h” value (Hemiketal / hydrate) is reported as 27%, the “hydrate (gem diol) formation initially” value (Hemiketal / hydrate) is reported as “no gem diol detected” and the hemiketal formation (Hemiketal / hydrate) is reported as 45%.

For `O=C(c1ncco1)C1CCc2cc(Oc3ccccc3)ccc2O1` (stereo not drawn) [compound 16], the “total change in ee (loss of enantiopurity)” value [4] was −6.8%, the “hydrate (gem diol) formation at 24 h” value (Hemiketal / hydrate) was 13% and the “hydrate (gem diol) formation initially” value (Hemiketal / hydrate) was “no gem diol detected”. For the same compound, the hemiketal formation (Hemiketal / hydrate) was 38%.

For `O=C(c1ncc(-c2ccccn2)o1)C1COc2cc(OCc3ccccc3)ccc2C1` (stereo not drawn) [compound 46], the “potency relative to the unsubstituted parent oxazoles” value ([3]; installation of the pyridine substituent at C5) was “roughly equipotent”, the “fold less active than either 2 or 3” value ([3]; relative to 2 or 3) was 4 fold and the “fold loss in activity / fold less potent than 3 against FAAH” value [3] was 2- to 4 fold. The “total change in ee (loss of enantiopurity)” value [4] was −4.8%.

With `O=C(c1ncc(-c2ccccn2)o1)C1COc2cc(Oc3ccccc3)ccc2C1` (stereo not drawn) [compound 47] the “fold loss in activity / fold less potent than 3 against FAAH” value [3] was 2- to 4 fold, the “total change in ee (loss of enantiopurity)” value [4] was −1.7% and the “selectivity for FAAH over all other serine hydrolases” value [5] was over 200 fold.

For `O=C(c1ncc(I)o1)C1COc2cc(Oc3ccccc3)ccc2C1` (stereo not drawn) [compound 54], the “fold difference in potency between the two enantiomers” value ([3]; FAAH inhibition) was 1.6 fold.
